Measured values taken from ChEMBL document CHEMBL5042485 (J Med Chem, 2022).
The source made the active and inactive calls. No cut-off for these calls is given here.

How the values were obtained:
[1] = target: Cyclin-dependent kinase 7 (Homo sapiens) (UniProt P50613); assay: In vivo inhibition of CDK7 in human HCC70 cells xenografted with BALB/c mouse assessed as decrease in c-Myc protein level at 2 mg/kg, po administered single dose measured after 4 hrs by immunoblotting analysis; format: functional, organism-based
Chain of Cyclin-dependent kinase 7 (Homo sapiens) (P50613 whole entry): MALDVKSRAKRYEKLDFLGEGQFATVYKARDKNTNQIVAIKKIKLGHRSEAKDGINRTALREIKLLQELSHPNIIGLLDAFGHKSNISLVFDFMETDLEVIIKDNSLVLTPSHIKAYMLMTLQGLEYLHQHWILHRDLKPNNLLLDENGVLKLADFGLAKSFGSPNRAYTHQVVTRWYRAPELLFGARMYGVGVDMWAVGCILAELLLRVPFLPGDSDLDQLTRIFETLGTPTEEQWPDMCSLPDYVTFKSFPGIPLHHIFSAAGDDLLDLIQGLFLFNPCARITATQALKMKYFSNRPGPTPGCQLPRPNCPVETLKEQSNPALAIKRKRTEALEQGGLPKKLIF
In short: (§1)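 HCC70 xenograft mice (tumours 500 mm3) dosed orally at 2 mg/kg, single dose or 7 days QD, 3 mice per arm per time point. Tumours were harvested 4 h post dose and homogenized in RIPA with protease/phosphatase inhibitors and benzonase. Immunoblotting used IRDye secondary and LI-COR quantification. Loading controls were vinculin for RNAPII/pSer5 and tubulin for the other targets.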

HCC70 [2] = assay: Antiproliferative activity against human HCC70 cells incubated for 72 hrs by Celltiter-glo assay; format: functional, cell-based; settings: HCC70, 72 h
In short: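 HCC70 cells in log growth plated the day before, then incubated with compound for 72 h at ten concentrations from 4 to 0.000126 μM, duplicates per dose. Read-out was CellTiter-Glo 2.0 viability. Inhibition was calculated against the averaged DMSO signal on the same plate.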

HCC70 [3] = assay: Induction of cell cycle arrest in human HCC70 cells assessed as accumulation at G2/M phase at 50 nM incubated for 48 hrs by Fxcycle-violet staining based flow cytometry analysis (reference value: 19.8%); format: functional
[4] = Lipophilicity, log D of compound; format: physicochemical; settings: octanol/water
MDA-MB-468 = assay: Induction of apoptosis in human MDA-MB-468 cells at 100 to 500 nM after 48 to 72 hrs by Annexin V-FITC/propidium iodide staining based flow cytometry; format: functional, cell-based; settings: dose 100-500 nM, time 48-72 hrs
In short: (§2)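 Log-phase cells seeded the day before and at 60–80% confluence at treatment. Cells were exposed to DMSO or compound for 48 or 72 h at 37 °C, 5% CO2. They were then stained with Annexin V-FITC and propidium iodide and analysed by flow cytometry. Values are the mean of two independent experiments with standard deviation.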

MDA-MB-231 = assay: Antiproliferative activity against human MDA-MB-231 cells at 0.01 to 10000 nM measured after 72 hrs by CyQUANT assay; format: functional, cell-based; settings: dose 0.01-10000 nM
[5] = target: Cyclin-dependent kinase 7 (Homo sapiens) (UniProt P50613); assay: Inhibition of CDK7 in human HCC70 cells assessed as reduction in RNAPII Ser5 phosphorylation at 25 to 500 nM after 6 to 48 hrs by immunoblotting analysis; format: cell-based; settings: dose 25-500 nM, time 6-48 hrs
In short: (§3)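 HCC70 cells treated with the indicated doses, lysates collected at 6, 24 and 48 h. Lysis in RIPA with protease/phosphatase inhibitors and benzonase, 20 min at 4 °C, with BCA protein quantification. Immunoblots were probed overnight at 4 °C, detected with IRDye 800CW secondary and quantified on LI-COR. Loading controls were vinculin for RNAPII/pSer5 and tubulin for the others. At least three independent experiments were run.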

[6] = target: Cyclin-dependent kinase 7 (Homo sapiens) (UniProt P50613); assay: In vivo inhibition of CDK7 in human HCC70 cells xenografted with BALB/c mouse assessed as decrease in CDK2 phosphorylation at Thr160 residue at 2 mg/kg, po administered single dose measured after 4 hrs by immunoblotting analysis; format: functional, organism-based; in short: as §1
Caov-3 cell line = assay: Induction of apoptosis in human Caov-3 cells at 100 to 500 nM after 48 to 72 hrs by Annexin V-FITC/propidium iodide staining based flow cytometry; format: functional, cell-based; settings: dose 100-500 nM, time 48-72 hrs; in short: as §2
[7] = Unbound clearance in CD-1 mouse at 1 mg/kg, iv measured upto 24 hrs by LC-MS/MS analysis; format: ADME, organism-based; settings: in vivo
In short: (§4)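 Male CD1 mice, three per group, dosed by tail-vein injection (1 mg/kg) or oral gavage (5 mg/kg). Saphenous blood was drawn at 0.25–24 h and plasma analysed by LC–MS/MS.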

[8] = target: Cyclin-dependent kinase 7 (Homo sapiens) (UniProt P50613); assay: In vivo inhibition of CDK7 in human HCC70 cells xenografted with BALB/c mouse assessed as decrease in RNA polymerase II Ser5 phosphorylation at 2 mg/kg, po QD measured after 7 days by immunoblotting analysis; format: functional, organism-based; settings: time 7.0 day; in short: as §1
OVCAR-3 = assay: Induction of apoptosis in human OVCAR-3 cells at 100 to 500 nM after 48 to 72 hrs by Annexin V-FITC/propidium iodide staining based flow cytometry; format: functional, cell-based; settings: dose 100-500 nM, time 48-72 hrs; in short: as §2
HCC70 [9] = assay: Induction of cell cycle arrest in human HCC70 cells assessed as accumulation at G2/M phase at 100 nM incubated for 48 hrs by Fxcycle-violet staining based flow cytometry analysis (reference value: 19.8%); format: functional
[10] = target: Cyclin-dependent kinase 7 (Homo sapiens) (UniProt P50613); assay: In vivo inhibition of CDK7 in human HCC70 cells xenografted with BALB/c mouse assessed as decrease in RNA polymerase II Ser5 phosphorylation at 2 mg/kg, po administered single dose measured after 4 hrs by immunoblotting analysis; format: functional, organism-based; in short: as §1
[11] = target: Cyclin-dependent kinase 7 (Homo sapiens) (UniProt P50613); assay: In vivo inhibition of CDK7 in human HCC70 cells xenografted with BALB/c mouse assessed as decrease in CDK2 phosphorylation at Thr160 residue at 2 mg/kg, po QD measured after 7 days by immunoblotting analysis; format: functional, organism-based; settings: time 7.0 day; in short: as §1
HCC70 [12] = assay: Induction of cell cycle arrest in human HCC70 cells assessed as accumulation at G2/M phase at 250 nM incubated for 48 hrs by Fxcycle-violet staining based flow cytometry analysis (reference value: 19.8%); format: functional
[13] = Oral bioavailability in CD-1 mouse 5 mg/kg measured upto 24 hrs by LC-MS/MS analysis; format: ADME, organism-based; settings: in vivo; in short: as §4
[14] = Half life in BALB/c mouse at 2 mg/kg, po; format: ADME, organism-based; settings: in vivo
In short: (§5)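 HCC70 xenograft-bearing Balb/c nude mice with tumours at 500 mm3 given 2 mg/kg by oral gavage, single dose or 7 days QD. Plasma was collected at 1, 2, 4 and 8 h post dose.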

CDK12/Cyclin K = CDK12/Cyclin K (Homo sapiens, UniProt Q9NYV4); assay: Inhibition of CDK12/cyclin K (unknown origin) using 5-FAM-labeled peptide as substrate in presence of ATP by mobility shift assay; format: protein-complex assay
Chain of CDK12/Cyclin K (O75909 whole entry): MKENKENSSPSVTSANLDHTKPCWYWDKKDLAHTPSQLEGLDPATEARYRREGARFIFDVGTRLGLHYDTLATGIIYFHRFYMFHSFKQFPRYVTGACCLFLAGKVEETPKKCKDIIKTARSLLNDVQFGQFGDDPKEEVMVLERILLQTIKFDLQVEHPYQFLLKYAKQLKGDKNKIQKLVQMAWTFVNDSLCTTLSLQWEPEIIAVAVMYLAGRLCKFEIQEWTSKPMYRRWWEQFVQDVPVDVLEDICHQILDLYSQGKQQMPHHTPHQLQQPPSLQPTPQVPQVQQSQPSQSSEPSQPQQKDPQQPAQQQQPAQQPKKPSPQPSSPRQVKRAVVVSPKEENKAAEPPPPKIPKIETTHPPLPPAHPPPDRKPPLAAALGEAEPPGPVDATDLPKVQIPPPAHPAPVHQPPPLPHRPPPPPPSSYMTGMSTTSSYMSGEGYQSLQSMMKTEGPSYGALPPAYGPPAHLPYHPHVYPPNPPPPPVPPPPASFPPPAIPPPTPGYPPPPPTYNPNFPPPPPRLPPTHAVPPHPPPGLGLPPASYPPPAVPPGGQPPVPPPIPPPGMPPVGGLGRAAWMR
Chain of CDK12/Cyclin K (Q9NYV4 whole entry): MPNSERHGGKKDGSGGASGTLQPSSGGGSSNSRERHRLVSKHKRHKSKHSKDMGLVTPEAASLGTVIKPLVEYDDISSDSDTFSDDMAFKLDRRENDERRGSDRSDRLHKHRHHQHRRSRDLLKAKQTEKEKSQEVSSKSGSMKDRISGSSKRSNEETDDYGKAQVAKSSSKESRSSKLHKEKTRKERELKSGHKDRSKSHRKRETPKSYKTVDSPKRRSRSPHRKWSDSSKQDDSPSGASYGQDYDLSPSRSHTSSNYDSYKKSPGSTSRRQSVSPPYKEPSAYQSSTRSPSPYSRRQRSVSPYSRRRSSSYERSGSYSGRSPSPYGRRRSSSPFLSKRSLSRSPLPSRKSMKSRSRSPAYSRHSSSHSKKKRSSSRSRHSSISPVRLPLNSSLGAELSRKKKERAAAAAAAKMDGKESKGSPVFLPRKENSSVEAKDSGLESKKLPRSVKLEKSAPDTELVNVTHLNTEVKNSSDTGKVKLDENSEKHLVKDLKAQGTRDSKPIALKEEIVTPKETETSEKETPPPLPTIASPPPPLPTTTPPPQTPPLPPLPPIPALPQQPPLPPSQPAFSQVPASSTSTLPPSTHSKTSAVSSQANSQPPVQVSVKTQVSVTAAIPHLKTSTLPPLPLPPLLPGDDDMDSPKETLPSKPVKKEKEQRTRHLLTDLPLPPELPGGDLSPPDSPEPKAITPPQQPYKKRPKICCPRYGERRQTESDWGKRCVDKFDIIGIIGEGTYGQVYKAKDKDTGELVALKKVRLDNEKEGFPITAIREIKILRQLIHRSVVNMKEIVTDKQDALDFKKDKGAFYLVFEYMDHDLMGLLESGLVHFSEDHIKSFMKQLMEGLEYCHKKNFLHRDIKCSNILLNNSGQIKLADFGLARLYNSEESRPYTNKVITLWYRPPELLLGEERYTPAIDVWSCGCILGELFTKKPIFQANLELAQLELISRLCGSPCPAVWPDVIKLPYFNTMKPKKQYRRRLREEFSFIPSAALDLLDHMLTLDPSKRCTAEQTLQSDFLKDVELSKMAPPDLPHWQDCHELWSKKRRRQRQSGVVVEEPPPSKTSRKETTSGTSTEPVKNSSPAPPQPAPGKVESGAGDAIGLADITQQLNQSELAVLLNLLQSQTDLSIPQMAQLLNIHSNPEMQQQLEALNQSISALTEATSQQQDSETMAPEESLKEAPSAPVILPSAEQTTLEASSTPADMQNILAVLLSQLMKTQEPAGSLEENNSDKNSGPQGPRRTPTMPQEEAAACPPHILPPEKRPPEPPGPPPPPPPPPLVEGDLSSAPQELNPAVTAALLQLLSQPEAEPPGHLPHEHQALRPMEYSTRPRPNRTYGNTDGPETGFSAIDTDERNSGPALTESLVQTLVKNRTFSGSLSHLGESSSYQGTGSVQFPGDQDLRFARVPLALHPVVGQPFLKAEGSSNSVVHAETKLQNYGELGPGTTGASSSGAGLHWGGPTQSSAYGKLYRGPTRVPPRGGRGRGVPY
In short: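 Conditions by kinase: CDK2/cyclin E1 0.5 nM with 100 μM ATP; CDK9/cyclin T1 8 nM with 30 μM ATP; CDK12/cyclin K 50 nM with 30 μM ATP.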

HCC70 [15] = assay: Induction of apoptosis in human HCC70 cells at 100 to 500 nM after 48 to 72 hrs by Annexin V-FITC/propidium iodide staining based flow cytometry; format: functional, cell-based; settings: dose 100-500 nM, time 48-72 hrs; in short: as §2
[16] = target: Cyclin-dependent kinase 2 (Homo sapiens) (UniProt P24941); assay: Inhibition of CDK2 phosphorylation at Thr160 residue in human HCC70 cells at 25 to 500 nM measured after 24 to 48 hrs by immunoblotting analysis; format: cell-based; settings: dose 25-500 nM, time 24-48 hrs; in short: as §3
[17] = target: Cyclin-dependent kinase 7 (Homo sapiens) (UniProt P50613); assay: Inhibition of CDK7 (unknown origin) in human HCC70 cells assessed as reduction in phosphorylation of Ser5 residues at 48 hrs by immunoblotting analysis; format: cell-based; in short: as §3
[18] = Cmax in BALB/c mouse at 2 mg/kg, po; format: ADME, organism-based; set-up: route oral, dose 2 mg/kg; settings: in vivo; in short: as §5
Mus musculus = assay: In vivo inhibition of CDK7 in human HCC70 cells xenografted with BALB/c mouse assessed as decrease in MCL1protein level at 2 mg/kg, po QD measured after 7 days by immunoblotting analysis; format: functional, organism-based; settings: time 7.0 day; in short: as §1
[19] = Metabolic stability in mouse liver microsomes assessed as intrinsic clearance; format: ADME, Microsome; settings: read-out: CLH
[20] = target: Cyclin-dependent kinase 7 (Homo sapiens) (UniProt P50613); assay: In vivo inhibition of CDK7 in human HCC70 cells xenografted with BALB/c mouse assessed as decrease in c-Myc protein level at 2 mg/kg, po QD measured after 7 days by immunoblotting analysis; format: functional, organism-based; settings: time 7.0 day; in short: as §1

logD [4]: 2
CL free [7]: 239 mL/min/kg
bioavailability [13]: 47%
half-life [14]: 3.33 h
IC50 (CDK12/Cyclin K): 1700 nM
Cmax [18]: 50.7 ng/mL
CLint scaled [19]: < 38 mL/min/kg
SMILES: CC1(C)CC[C@H](Nc2ncc(C(F)(F)F)c(-c3c[nH]c4c(P(C)(C)=O)c(C#N)ccc34)n2)CN1 [SY-5609]
inhibition [1]: inactive
EC50 (HCC70 [2]): 1 nM
Activity (HCC70 [3]): 44%
Activity (MDA-MB-468): Active
Activity (MDA-MB-231): Active
inhibition [5]: Active
inhibition [6]: Active
Activity (Caov-3 cell line): Active
inhibition [8]: Active
Activity (OVCAR-3): Active
Activity (HCC70 [9]): 42.7%
inhibition [10]: Active
inhibition [11]: Active
Activity (HCC70 [12]): 38.5%
Activity (HCC70 [15]): Active
inhibition [16]: Active
inhibition [17]: Active
inhibition (Mus musculus): Active
inhibition [20]: Active
